The source made the active and inactive calls. The calls are words filed in the database; no cut-off is given here.
Key:
[1] = system: Mus musculus; assay: Adjuvanted-antitumor vaccine activity in C57BL/6 mouse assessed as induction of MUC1-specific antisera production by measuring binding activity with MCF7 cells expressing MUC1 at 4 nmol, ip administered on […] and measured after 1 week post-last dose by incubating cells with compound-immunized mouse sera for 1 hr by FACS analysis; format: functional, organism-based
Method in brief: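 Antisera were collected 1 week after the fourth ip immunization (days 0, 14, 28, 42) of female C57BL/6 mice. MUC1-expressing human breast cancer MCF-7 cells were incubated with the antisera, then with FITC-labelled goat anti-mouse antibody, and binding was read by flow cytometry. The PBS-immunized group served as control.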

[2] = system: Peritoneal macrophage; assay: Adjuvanted-antitumor vaccine activity in C57BL/6 mouse peritoneal macrophages assessed as induction of IL-12 production after 24 hrs by ELISA; format: functional, cell-based
Method in brief: (§1)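 Peritoneal macrophages were harvested from C57BL/6 mice and incubated with the adjuvanted vaccine constructs. IL-6 and IL-12 released into the culture supernatant were quantified against a PBS control. Values are given as mean ± SD.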

[3] = system: Mus musculus; assay: Adjuvanted-antitumor vaccine activity in C57BL/6 mouse assessed as potentiation of Th1 mediated response by measuring increase in IFN-gamma level in splenocytes at 4 nmol, ip administered […] and measured after 1 week post-last dose by incubating splenocytes with MUC1 peptide for 48 hrs by ELISA; format: functional, organism-based
Method in brief: (§2)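 Splenocytes came from female C57BL/6 mice immunized ip on days 0, 14, 28 and 42. They were restimulated in culture with MUC1 peptide (10 μg/mL), and IL-4, IL-6, IL-12 and IFN-γ were measured in the supernatants. A PBS-immunized group served as comparison.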

[4] = system: Mus musculus; assay: Adjuvanted-antitumor vaccine activity in C57BL/6 mouse assessed as induction of IgG production in serum at 4 nmol, ip administered […] and measured after 1 week post last dose by ELISA; format: functional, organism-based
Method in brief: (§3)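 Female C57BL/6 mice, immunized intraperitoneally on days 0, 14, 28 and 42 (PBS group as control). Sera were collected 1 week after the last dose. ELISA measured total IgG titer or the IgG1, IgG2b, IgG2c and IgG3 isotypes. Values are given as mean ± SD.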

[5] = system: Mus musculus; assay: Adjuvanted-antitumor vaccine activity in C57BL/6 mouse assessed as potentiation of MUC1 mediated immune response by measuring increase in serum IgG2b level at 4 nmol, ip administered on […] and measured after 1 week post last dose by ELISA; format: functional, organism-based; method in brief: as §3
[6] = system: Mus musculus; assay: Adjuvanted-antitumor vaccine activity in C57BL/6 mouse assessed as potentiation of Th1 mediated response by measuring increase in IL-12 level in splenocytes at 4 nmol, ip administered on […] and measured after 1 weeks post-last dose by incubating splenocytes with MUC1 peptide for 48 hrs by ELISA; format: functional, organism-based; method in brief: as §2
[7] = system: Mus musculus; assay: Adjuvanted-antitumor vaccine activity in C57BL/6 mouse assessed as potentiation of Th2 mediated response by measuring increase in IL-6 level in splenocytes at 4 nmol, ip administered […] and measured after 1 weeks post-last dose by incubating splenocytes with MUC1 peptide for 48 hrs by ELISA; format: functional, organism-based; method in brief: as §2
[8] = system: Peritoneal macrophage; assay: Adjuvanted-antitumor vaccine activity in C57BL/6 mouse peritoneal macrophages assessed as induction of IL-6 production after 24 hrs by ELISA; format: functional, cell-based; method in brief: as §1
[9] = system: Mus musculus; assay: Adjuvanted-antitumor vaccine activity in C57BL/6 mouse assessed as potentiation of MUC1 specific Th2 immune response by measuring ratio of IgG1 to IgG2c in serum at 4 nmol, ip administered […] and measured after 1 week post last dose by ELISA; format: functional
Method in brief: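 Sera from female C57BL/6 mice given ip doses on days 0, 14, 28 and 42 were taken 1 week after the last dose. IgG1 and IgG2c were measured by ELISA and expressed as an IgG1/IgG2c ratio; a ratio above 1 was read as a Th2-type response.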

[10] = system: Mus musculus; assay: Aduvanted-antitumor vaccine activity in C57BL/6 mouse assessed as potentiation of MUC1 specific Th1 immune response by measuring increase in serum IgG2c level at 4 nmol, ip administered […] and measured after 1 week post last dose by ELISA; format: functional, organism-based; method in brief: as §3
[11] = system: Mus musculus; assay: Adjuvanted-antitumor vaccine activity in C57BL/6 mouse assessed as potentiation of Th2 mediated response by measuring increase in IL-4 level in splenocytes at 4 nmol, ip administered on […] and measured after 1 weeks post-last dose by incubating splenocytes with MUC1 peptide for 48 hrs by ELISA; format: functional, organism-based; method in brief: as §2
[12] = system: Mus musculus; assay: Adjuvanted-antitumor vaccine activity in C57BL/6 mouse assessed as potentiation of MUC1 mediated immune response by measuring increase in serum IgG3 level at 4 nmol, ip administered on […] and measured after 1 week post last dose by ELISA; format: functional, organism-based; method in brief: as §3
[13] = system: Mus musculus; assay: Adjuvanted-antitumor vaccine activity in C57BL/6 mouse assessed as potentiation of MUC1 specific Th2 immune response by measuring increase in serum IgG1 level at 4 nmol, ip administered on […] and measured after 1 week post last dose by ELISA; format: functional, organism-based; method in brief: as §3

SMILES: CCCCCCCCCCCCCCCC(=O)OC[C@H](CSC[C@H](N)C(=O)NCC(=O)N[C@@H](CC(=O)O)C(=O)N1CCC[C@H]1C(=O)N[C@@H](CCCCN)C(=O)N[C@@H](Cc1c[nH]cn1)C(=O)N1CCC[C@H]1C(=O)N[C@@H](CCCCN)C(=O)N[C@@H](CO)C(=O)N[C@@H](Cc1ccccc1)C(=O)NCC(=O)NCC(=O)NCC(=O)N[C@@H](Cc1c[nH]cn1)C(=O)NCC(=O)N[C@H](C(=O)N[C@H](C(=O)N[C@@H](CO)C(=O)N[C@@H](C)C(=O)N1CCC[C@H]1C(=O)N[C@@H](CC(=O)O)C(=O)N[C@H](C(=O)N[C@@H](CCCNC(=N)N)C(=O)N1CCC[C@H]1C(=O)N[C@@H](C)C(=O)N1CCC[C@H]1C(=O)NCC(=O)N[C@@H](CO)C(=O)N[C@H](C(=O)N[C@@H](C)C(=O)N1CCC[C@H]1C(=O)N1CCC[C@H]1C(=O)N[C@@H](C)C(=O)O)[C@@H](C)O)[C@@H](C)O)[C@@H](C)O)C(C)C)OC(=O)CCCCCCCCCCCCCCC
- Activity [1]: Active
- Activity [2]: Active
- Activity [3]: Active
- Activity [4]: Active
- Activity [5]: Active
- Activity [6]: Active
- Activity [7]: Active
- Activity [8]: Active
- Ratio [9]: >1
- Activity [10]: Active
- Activity [11]: Active
- Activity [12]: Active
- Activity [13]: Active

SMILES: CCCCCCCCCCCCCCCC(=O)OC[C@@H](CSC[C@H](N)C(=O)NCC(=O)N[C@@H](CC(=O)O)C(=O)N1CCC[C@H]1C(=O)N[C@@H](CCCCN)C(=O)N[C@@H](Cc1c[nH]cn1)C(=O)N1CCC[C@H]1C(=O)N[C@@H](CCCCN)C(=O)N[C@@H](CO)C(=O)N[C@@H](Cc1ccccc1)C(=O)NCC(=O)NCC(=O)NCC(=O)N[C@@H](Cc1c[nH]cn1)C(=O)NCC(=O)N[C@H](C(=O)N[C@H](C(=O)N[C@@H](CO)C(=O)N[C@@H](C)C(=O)N1CCC[C@H]1C(=O)N[C@@H](CC(=O)O)C(=O)N[C@H](C(=O)N[C@@H](CCCNC(=N)N)C(=O)N1CCC[C@H]1C(=O)N[C@@H](C)C(=O)N1CCC[C@H]1C(=O)NCC(=O)N[C@@H](CO)C(=O)N[C@H](C(=O)N[C@@H](C)C(=O)N1CCC[C@H]1C(=O)N1CCC[C@H]1C(=O)N[C@@H](C)C(=O)O)[C@@H](C)O)[C@@H](C)O)[C@@H](C)O)C(C)C)OC(=O)CCCCCCCCCCCCCCC
- Activity [1]: Active
- Activity [2]: Active
- Activity [3]: Active
- Activity [4]: Active
- Activity [5]: Active
- Activity [6]: Active
- Activity [7]: Active
- Activity [8]: Active
- Ratio [9]: >1
- Activity [10]: Active
- Activity [11]: Active
- Activity [12]: Active
- Activity [13]: Active

From ChEMBL document CHEMBL4622961, “Design, Synthesis, and Preliminary Immunological Studies of MUC1-Based Antitumor Vaccines Adjuvanted with R- and S-FSL-1” (2020)
